Assay results: ChEMBL document CHEMBL1938313, “Influence of the skeleton on the cytotoxicity of flavonoids” (Bioorg Med Chem, 2012)

Experiments:
[1] = tested on: KB; assay: Cytotoxicity against human KB cells assessed as growth inhibition at 10 '-6 M after 72 hrs by MTS assay; format: functional; conditions: read-out: GI
Method in brief: (§1)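 Cells seeded at 600 per well, dosed 24 h later from DMSO stocks over 0.5 nM–10 µM (DMSO 1% final in controls). KB was grown in D-MEM with 10% fetal calf serum; HL60 in complete RPMI. After 72 h, MTS was added for 3 h at 37 °C and A490 read. Inhibition % = (1 − OD treated/OD control) × 100, in triplicate; IC50 runs were in duplicate.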

[2] = Inhibition of sheep brain tubulin polymerization after 10 mins by turbidimetry analysis; parameters: species or system Ovis aries
Method in brief: (§2)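 Microtubule protein was purified from sheep brain by two assembly/disassembly cycles (37 °C/0 °C) in 100 mM MES pH 6.6, 1 mM EGTA, 0.5 mM MgCl2. Compound in DMSO (1 µL) was added to 150 µL microtubule solution, incubated 10 min at 37 °C then 5 min at 0 °C, and turbidity read at 350 nm. Single tests were at ~2 × 10^-5 M; IC50 was also expressed relative to deoxypodophyllotoxin IC50.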

[3] = species: Ovis aries; assay: Ratio of compound IC50 to DPPT IC50 for sheep brain tubulin; method in brief: as §2
[4] = tested on: HL-60; assay: Induction of apoptosis in human HL60 cells assessed as viable cells at 100 nM after 24 hrs using annexin-V-PE/7-AAD staining by flow cytometry analysis (reference value: 90.8 %); format: functional; conditions: HL-60, 24 h, read-out: Activity
[5] = tested on: HL-60; assay: Induction of apoptosis in human HL60 cells assessed as early apoptotic cells at 100 nM after 24 hrs using annexin-V-PE/7-AAD staining by flow cytometry analysis (reference value: 7.5 %); format: functional
[6] = tested on: HL-60; assay: Induction of apoptosis in human HL60 cells assessed as late apoptotic cells at 100 nM after 24 hrs using annexin-V-PE/7-AAD staining by flow cytometry analysis (reference value: 0.8 %); format: functional
[7] = tested on: HL-60; assay: Induction of apoptosis in human HL60 cells assessed as viable cells at 100 nM after 48 hrs using annexin-V-PE/7-AAD staining by flow cytometry analysis (reference value: 83.9 %); format: functional; conditions: HL-60, 48 h, read-out: Activity
[8] = tested on: HL-60; assay: Induction of apoptosis in human HL60 cells assessed as early apoptotic cells at 100 nM after 48 hrs using annexin-V-PE/7-AAD staining by flow cytometry analysis (reference value: 14.7 %); format: functional
[9] = tested on: HL-60; assay: Induction of apoptosis in human HL60 cells assessed as late apoptotic cells at 100 nM after 48 hrs using annexin-V-PE/7-AAD staining by flow cytometry analysis (reference value: 0.6 %); format: functional
[10] = tested on: HL-60; assay: Cell cycle arrest in human HL60 cells assessed as accumulation at Sub G1 phase at 100 nM after 24 hrs by propidium iodide based flow cytometry analysis (reference value: 2.3 %); format: functional
[11] = tested on: HL-60; assay: Cell cycle arrest in human HL60 cells assessed as accumulation at G0/G1 phase at 100 nM after 24 hrs by propidium iodide based flow cytometry analysis (reference value: 50.6 %); format: functional
[12] = tested on: HL-60; assay: Cell cycle arrest in human HL60 cells assessed as accumulation at S phase at 100 nM after 24 hrs by propidium iodide based flow cytometry analysis (reference value: 22.3 %); format: functional
[13] = tested on: HL-60; assay: Cell cycle arrest in human HL60 cells assessed as accumulation at G2/M phase at 100 nM after 24 hrs by propidium iodide based flow cytometry analysis (reference value: 24.8 %); format: functional
[14] = tested on: HL-60; assay: Cell cycle arrest in human HL60 cells assessed as accumulation at Sub G1 phase at 100 nM after 48 hrs by propidium iodide based flow cytometry analysis (reference value: 4 %); format: functional
[15] = tested on: HL-60; assay: Cell cycle arrest in human HL60 cells assessed as accumulation at G0/G1 phase at 100 nM after 48 hrs by propidium iodide based flow cytometry analysis (reference value: 51.2 %); format: functional
[16] = tested on: HL-60; assay: Cell cycle arrest in human HL60 cells assessed as accumulation at S phase at 100 nM after 48 hrs by propidium iodide based flow cytometry analysis (reference value: 20.9 %); format: functional
[17] = tested on: HL-60; assay: Cell cycle arrest in human HL60 cells assessed as accumulation at G2/M phase at 100 nM after 48 hrs by propidium iodide based flow cytometry analysis (reference value: 23.9 %); format: functional
[18] = tested on: HL-60; assay: Cytotoxicity against human HL60 cells assessed as growth inhibition after 72 hrs by MTS assay; conditions: HL-60, 72 h
[19] = tested on: KB; assay: Cytotoxicity against human KB cells after 72 hrs by MTS assay; format: functional, cell-based; method in brief: as §1
[20] = tested on: HL-60; assay: Cytotoxicity against human HL60 cells after 72 hrs by MTS assay; format: functional, cell-based; conditions: HL-60, 72 h; method in brief: as §1
[21] = species: Ovis aries; assay: Inhibition of sheep brain tubulin polymerization at 2 x 10 '-5 M after 10 mins by turbidimetry; method in brief: as §2
[22] = tested on: HL-60; assay: Cell cycle arrest in human HL60 cells assessed as accumulation at Sub G1 phase at 20 nM after 24 hrs by propidium iodide based flow cytometry analysis (reference value: 2.3 %); format: functional
[23] = tested on: HL-60; assay: Cell cycle arrest in human HL60 cells assessed as accumulation at G0/G1 phase at 20 nM after 24 hrs by propidium iodide based flow cytometry analysis (reference value: 50.6 %); format: functional
[24] = tested on: HL-60; assay: Cell cycle arrest in human HL60 cells assessed as accumulation at S phase at 20 nM after 24 hrs by propidium iodide based flow cytometry analysis (reference value: 22.3 %); format: functional
[25] = tested on: HL-60; assay: Cell cycle arrest in human HL60 cells assessed as accumulation at G2/M phase at 20 nM after 24 hrs by propidium iodide based flow cytometry analysis (reference value: 24.8 %); format: functional
[26] = tested on: HL-60; assay: Cell cycle arrest in human HL60 cells assessed as accumulation at Sub G1 phase at 20 nM after 48 hrs by propidium iodide based flow cytometry analysis (reference value: 4 %); format: functional
[27] = tested on: HL-60; assay: Cell cycle arrest in human HL60 cells assessed as accumulation at G0/G1 phase at 20 nM after 48 hrs by propidium iodide based flow cytometry analysis (reference value: 51.2 %); format: functional
[28] = tested on: HL-60; assay: Cell cycle arrest in human HL60 cells assessed as accumulation at S phase at 20 nM after 48 hrs by propidium iodide based flow cytometry analysis (reference value: 20.9 %); format: functional
[29] = tested on: HL-60; assay: Cell cycle arrest in human HL60 cells assessed as accumulation at G2/M phase at 20 nM after 48 hrs by propidium iodide based flow cytometry analysis (reference value: 23.9 %); format: functional

Compound: COc1ccc(/C=C/C(=O)c2c(O)c(OC)c(OC)c(OC)c2OC)cc1N
- inhibition of growth at 1 µM [1]: 11%

Compound: COc1ccc(/C=C2\Oc3c(OC)c(OC)c(OC)c(O)c3C2=O)cc1N
- inhibition of growth at 1 µM [1]: 0%

Compound: COc1ccc(/C=C2\Oc3c(OC)c(OC)c(OC)c(OC)c3C2=O)cc1N
- inhibition of growth at 1 µM [1]: 0%

Compound: COc1ccc(/C=C2\Oc3c(OC)c(O)c(OC)c(OC)c3C2=O)cc1N
- inhibition of growth at 1 µM [1]: 0%

Compound: COc1ccc(C2COc3c(OC)c(OC)c(OC)c(O)c3C2=O)cc1N (configuration not stated)
- inhibition of growth at 1 µM [1]: 4%

Compound: COc1ccc(/C=C2\Oc3c(cc(OC)c(OC)c3OC)C2=O)c(O)c1O
- IC50 [2]: 8600 nM
- Ratio IC50 [3]: 4
- viability at 0.1 µM [4]: 84.1%
- Activity [5]: 12.9%
- Activity [6]: 1.9%
- viability at 0.1 µM [7]: 77.1%
- Activity [8]: 21.1%
- Activity [9]: 0.8%
- Activity [10]: 14%
- Activity [11]: 9.8%
- Activity [12]: 23.7%
- Activity [13]: 52.5%
- Activity [14]: 23.2%
- Activity [15]: 31.4%
- Activity [16]: 28.2%
- Activity [17]: 17.2%
- IC50 [18]: 100000 nM

Compound: COc1ccc(/C=C2\Oc3c(cc(OC)c(OC)c3OC)C2=O)cc1N
- inhibition of growth at 1 µM [1]: 98%
- IC50 [19]: 400 nM
- IC50 [20]: 180 nM
- inhibition [21]: 33%
- viability at 0.1 µM [4]: 85.4%
- Activity [5]: 12.1%
- Activity [6]: 1.5%
- viability at 0.1 µM [7]: 81.7%
- Activity [8]: 16.4%
- Activity [9]: 1.1%
- Activity [10]: 13.9%
- Activity [11]: 39%
- Activity [12]: 18.7%
- Activity [13]: 28.4%
- Activity [14]: 14%
- Activity [15]: 42.6%
- Activity [16]: 22.5%
- Activity [17]: 20.8%

Compound: COc1ccc(-c2cc(=O)c3c(O)c(OC)c(OC)c(OC)c3o2)cc1N
- inhibition of growth at 1 µM [1]: 96%

Compound: COc1cc([C@@H]2c3cc4c(cc3C[C@H]3COC(=O)[C@@H]32)OCO4)cc(OC)c1OC [DESOXYPODOPHYLLOTOXIN]
- Activity [22]: 7.7%
- Activity [23]: 25.2%
- Activity [24]: 9.5%
- Activity [25]: 57.6%
- Activity [26]: 34.1%
- Activity [27]: 23.5%
- Activity [28]: 37.7%
- Activity [29]: 29.8%

Compound: COc1ccc(-c2oc3c(OC)c(OC)c(OC)c(O)c3c(=O)c2OC)cc1N
- inhibition of growth at 1 µM [1]: 99%
- IC50 [20]: 55 nM
- IC50 [2]: 9000 nM
- Ratio IC50 [3]: 4
- viability at 0.1 µM [4]: 74.2%
- Activity [5]: 22.8%
- Activity [6]: 2.1%
- viability at 0.1 µM [7]: 56.3%
- Activity [8]: 41%
- Activity [9]: 1.9%
- Activity [10]: 8.9%
- Activity [11]: 40.3%
- Activity [12]: 17.5%
- Activity [13]: 33.3%
- Activity [14]: 19.1%
- Activity [15]: 33.1%
- Activity [16]: 26.5%
- Activity [17]: 21.3%

Compound: COc1cccc2c1C(=O)c1c(O)c3c(c(O)c1C2=O)C[C@@](O)(C(=O)CO)C[C@@H]3O[C@H]1C[C@H](N)[C@H](O)[C@H](C)O1 [DOXORUBICIN]
- viability at 0.1 µM [4]: 81%
- Activity [5]: 17.8%
- Activity [6]: 0.9%
- viability at 0.1 µM [7]: 29.8%
- Activity [8]: 68%
- Activity [9]: 1.9%

Compound: COc1cc(OC)c(/C=C2\Oc3c(OC)c(OC)c(OC)c(O)c3C2=O)cc1N
- inhibition of growth at 1 µM [1]: 0%

Compound: COc1ccc(-c2cc(=O)c3c(OC)c(OC)c(OC)c(OC)c3o2)cc1N
- inhibition of growth at 1 µM [1]: 6%

Compound: COc1ccc(/C=C2\Oc3c(OC)c(OC)c(OC)c(O)c3C2=O)cc1[N+](=O)[O-]
- inhibition of growth at 1 µM [1]: 0%

Compound: COc1ccc(-c2coc3c(OC)c(OC)c(OC)c(O)c3c2=O)cc1N
- inhibition of growth at 1 µM [1]: 0%

Compound: COc1ccc(/C=C2\Oc3c(cc(OC)c(OC)c3OC)C2=O)cc1O
- inhibition of growth at 1 µM [1]: 100%
- IC50 [19]: 110 nM
- IC50 [20]: 120 nM
- inhibition [21]: 21%
- viability at 0.1 µM [4]: 81.1%
- Activity [5]: 16.8%
- Activity [6]: 1.1%
- viability at 0.1 µM [7]: 73.3%
- Activity [8]: 24.9%
- Activity [9]: 1.1%
- Activity [10]: 14.4%
- Activity [11]: 40.3%
- Activity [12]: 20.6%
- Activity [13]: 24.7%
- Activity [14]: 21.1%
- Activity [15]: 35.1%
- Activity [16]: 25.6%
- Activity [17]: 18.2%

Compound: COc1ccc(-c2coc3c(OC)c(OC)c(OC)c(O)c3c2=O)cc1[N+](=O)[O-]
- inhibition of growth at 1 µM [1]: 18%

Compound: COc1ccc(-c2oc3c(OC)c(OC)c(OC)c(OC)c3c(=O)c2OC)cc1N
- inhibition of growth at 1 µM [1]: 17%

Compound: COc1ccc(/C=C2\Oc3c(cc(OC)c(OC)c3OC)C2=O)cc1[N+](=O)[O-]
- inhibition of growth at 1 µM [1]: 0%
- inhibition [21]: 12%

Compound: COc1cc(OC)c(/C=C2\Oc3c(cc(OC)c(OC)c3OC)C2=O)cc1N
- inhibition of growth at 1 µM [1]: 0%
- inhibition [21]: 12%

Compound: COc1ccc(-c2oc3c(OC)c(OC)c(OC)cc3c(=O)c2OC)cc1N
- inhibition of growth at 1 µM [1]: 84%
